According to the M2OR odorant receptor database:

What was measured:
Conditions in all cases: stereoisomer not certain
UniProt Q8VFZ6 = target: T1, UniProt Q8VFZ6
T1 sequence (whole entry): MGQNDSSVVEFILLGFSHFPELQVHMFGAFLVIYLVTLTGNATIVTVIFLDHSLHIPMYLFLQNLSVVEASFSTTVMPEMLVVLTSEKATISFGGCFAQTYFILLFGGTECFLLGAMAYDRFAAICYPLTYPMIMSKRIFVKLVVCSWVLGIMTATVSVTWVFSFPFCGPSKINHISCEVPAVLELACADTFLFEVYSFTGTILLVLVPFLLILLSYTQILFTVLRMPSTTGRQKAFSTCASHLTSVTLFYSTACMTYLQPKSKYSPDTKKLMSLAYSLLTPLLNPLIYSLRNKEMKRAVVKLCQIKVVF
Procedure, shortened: (§1)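 Transient luciferase assays in mammalian cell lines were common, though methods varied by source. The values come from published papers and their supplementary material, with extra details from the original authors when needed. Responsive refers to a measured signal the original authors judged statistically different from baseline, and non-responsive (inactive) to the remainder.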

UniProt Q8VG01 = target: T2, UniProt Q8VG01
T2 sequence (whole entry): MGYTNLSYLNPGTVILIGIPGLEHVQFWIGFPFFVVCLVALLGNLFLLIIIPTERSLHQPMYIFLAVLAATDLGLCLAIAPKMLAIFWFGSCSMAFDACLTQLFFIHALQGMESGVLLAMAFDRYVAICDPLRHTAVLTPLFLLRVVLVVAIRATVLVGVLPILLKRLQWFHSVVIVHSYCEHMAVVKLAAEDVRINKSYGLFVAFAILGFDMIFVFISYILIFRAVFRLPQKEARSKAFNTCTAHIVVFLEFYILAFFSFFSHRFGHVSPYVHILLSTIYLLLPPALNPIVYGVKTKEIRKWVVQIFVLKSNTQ
Procedure, shortened: as §1

UniProt Q8VG22 = target: T3, UniProt Q8VG22
T3 sequence (whole entry): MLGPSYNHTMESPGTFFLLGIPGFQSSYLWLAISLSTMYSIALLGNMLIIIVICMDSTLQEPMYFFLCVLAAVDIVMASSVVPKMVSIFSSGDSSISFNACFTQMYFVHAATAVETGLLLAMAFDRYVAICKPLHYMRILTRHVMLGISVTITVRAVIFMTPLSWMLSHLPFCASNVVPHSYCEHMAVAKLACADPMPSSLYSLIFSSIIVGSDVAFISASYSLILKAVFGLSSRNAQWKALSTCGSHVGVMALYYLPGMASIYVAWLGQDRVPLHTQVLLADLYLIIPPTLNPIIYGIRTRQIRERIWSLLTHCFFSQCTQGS
Procedure, shortened: as §1

UniProt Q8VG26 = target: UniProt Q8VG26
Chain of UniProt Q8VG26 (Q8VG26 as listed by the source): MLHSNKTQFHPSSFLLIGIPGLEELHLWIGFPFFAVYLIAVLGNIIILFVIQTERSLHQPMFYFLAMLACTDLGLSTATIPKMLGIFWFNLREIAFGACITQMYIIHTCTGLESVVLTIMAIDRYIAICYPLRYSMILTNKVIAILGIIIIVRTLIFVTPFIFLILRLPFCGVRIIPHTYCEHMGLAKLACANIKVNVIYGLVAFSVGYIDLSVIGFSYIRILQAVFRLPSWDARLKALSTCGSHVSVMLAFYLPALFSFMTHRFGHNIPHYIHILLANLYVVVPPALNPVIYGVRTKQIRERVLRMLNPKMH
Procedure, shortened: as §1

UniProt Q8VG28 = target: UniProt Q8VG28
Chain of UniProt Q8VG28 (Q8VG28 as listed by the source): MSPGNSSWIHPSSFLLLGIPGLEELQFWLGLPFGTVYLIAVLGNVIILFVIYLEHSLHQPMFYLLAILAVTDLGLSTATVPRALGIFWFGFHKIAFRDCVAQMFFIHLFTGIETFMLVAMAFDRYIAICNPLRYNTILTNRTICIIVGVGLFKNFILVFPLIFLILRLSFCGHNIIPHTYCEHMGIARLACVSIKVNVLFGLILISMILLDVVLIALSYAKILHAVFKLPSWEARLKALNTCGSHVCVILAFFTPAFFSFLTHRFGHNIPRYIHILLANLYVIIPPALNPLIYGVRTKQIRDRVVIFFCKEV
Procedure, shortened: as §1

UniProt Q8VG49 = target: T4, UniProt Q8VG49
T4 sequence (whole entry): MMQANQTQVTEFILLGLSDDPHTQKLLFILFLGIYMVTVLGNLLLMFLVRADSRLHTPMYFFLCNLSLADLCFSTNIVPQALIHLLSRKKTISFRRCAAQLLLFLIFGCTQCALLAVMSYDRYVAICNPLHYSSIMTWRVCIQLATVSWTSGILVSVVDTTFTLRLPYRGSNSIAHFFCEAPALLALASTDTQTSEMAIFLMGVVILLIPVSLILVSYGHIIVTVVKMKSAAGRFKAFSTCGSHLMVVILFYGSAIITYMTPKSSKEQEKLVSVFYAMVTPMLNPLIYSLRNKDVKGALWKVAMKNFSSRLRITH
Procedure, shortened: as §1

UniProt Q8VG77 = target: T5, UniProt Q8VG77
T5 sequence (whole entry): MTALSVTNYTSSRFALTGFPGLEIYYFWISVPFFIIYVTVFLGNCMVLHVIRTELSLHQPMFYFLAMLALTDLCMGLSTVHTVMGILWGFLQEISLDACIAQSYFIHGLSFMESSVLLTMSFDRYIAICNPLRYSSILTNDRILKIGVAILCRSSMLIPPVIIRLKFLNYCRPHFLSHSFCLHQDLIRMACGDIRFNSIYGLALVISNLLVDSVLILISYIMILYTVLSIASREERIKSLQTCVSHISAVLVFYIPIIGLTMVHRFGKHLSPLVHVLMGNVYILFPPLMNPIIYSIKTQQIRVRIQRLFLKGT
Procedure, shortened: as §1

UniProt Q8VG96 = target: T6, UniProt Q8VG96
T6 sequence (whole entry): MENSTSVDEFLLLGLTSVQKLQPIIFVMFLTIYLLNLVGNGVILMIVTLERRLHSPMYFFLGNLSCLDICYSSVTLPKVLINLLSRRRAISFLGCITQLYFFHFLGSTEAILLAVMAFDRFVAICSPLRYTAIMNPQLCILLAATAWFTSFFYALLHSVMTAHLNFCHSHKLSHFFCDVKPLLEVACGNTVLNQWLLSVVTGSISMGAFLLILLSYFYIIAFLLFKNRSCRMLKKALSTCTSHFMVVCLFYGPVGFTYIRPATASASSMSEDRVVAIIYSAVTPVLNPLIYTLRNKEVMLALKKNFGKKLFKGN
Procedure, shortened: as §1

UniProt Q8VFP5 = target: T7, UniProt Q8VFP5
T7 sequence (whole entry): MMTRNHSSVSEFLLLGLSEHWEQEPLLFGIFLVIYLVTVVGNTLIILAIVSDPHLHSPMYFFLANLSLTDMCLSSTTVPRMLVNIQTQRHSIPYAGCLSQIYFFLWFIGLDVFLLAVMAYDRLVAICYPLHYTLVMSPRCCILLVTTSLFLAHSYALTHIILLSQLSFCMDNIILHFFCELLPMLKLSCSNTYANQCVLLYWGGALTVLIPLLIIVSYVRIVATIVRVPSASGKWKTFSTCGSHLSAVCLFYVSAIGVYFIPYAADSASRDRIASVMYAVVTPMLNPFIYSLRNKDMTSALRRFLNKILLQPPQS
Procedure, shortened: as §1

UniProt Q8VG27 = target: T8, UniProt Q8VG27
T8 sequence (whole entry): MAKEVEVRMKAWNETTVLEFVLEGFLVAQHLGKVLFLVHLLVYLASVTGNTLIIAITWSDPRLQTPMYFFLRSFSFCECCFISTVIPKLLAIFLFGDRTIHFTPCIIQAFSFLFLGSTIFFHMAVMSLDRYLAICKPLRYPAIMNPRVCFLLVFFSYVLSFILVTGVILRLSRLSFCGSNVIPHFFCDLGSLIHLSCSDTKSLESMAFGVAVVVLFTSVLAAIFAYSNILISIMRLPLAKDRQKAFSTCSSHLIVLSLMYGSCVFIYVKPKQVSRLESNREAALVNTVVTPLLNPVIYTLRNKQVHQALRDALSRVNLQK
Procedure, shortened: as §1

UniProt Q8VG53 = target: T9, UniProt Q8VG53
T9 sequence (whole entry): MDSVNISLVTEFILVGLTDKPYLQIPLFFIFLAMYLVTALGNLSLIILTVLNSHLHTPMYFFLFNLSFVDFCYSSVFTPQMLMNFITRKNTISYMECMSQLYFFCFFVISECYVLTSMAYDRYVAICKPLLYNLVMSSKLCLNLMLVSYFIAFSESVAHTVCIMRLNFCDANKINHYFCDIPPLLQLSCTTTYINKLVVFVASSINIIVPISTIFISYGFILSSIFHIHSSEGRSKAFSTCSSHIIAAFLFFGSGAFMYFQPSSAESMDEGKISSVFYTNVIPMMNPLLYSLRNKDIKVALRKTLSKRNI
Procedure, shortened: as §1

UniProt Q8VG64 = target: T10, UniProt Q8VG64
T10 sequence (whole entry): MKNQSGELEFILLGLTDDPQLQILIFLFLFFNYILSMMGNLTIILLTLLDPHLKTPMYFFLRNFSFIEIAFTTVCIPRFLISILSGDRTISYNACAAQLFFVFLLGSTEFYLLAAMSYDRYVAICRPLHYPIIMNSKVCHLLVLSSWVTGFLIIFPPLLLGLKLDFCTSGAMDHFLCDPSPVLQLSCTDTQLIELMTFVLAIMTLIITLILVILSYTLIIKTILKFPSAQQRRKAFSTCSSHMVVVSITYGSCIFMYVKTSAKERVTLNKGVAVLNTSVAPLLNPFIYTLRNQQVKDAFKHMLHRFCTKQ
Procedure, shortened: as §1

UniProt Q8VGB9 = target: T11, UniProt Q8VGB9
T11 sequence (whole entry): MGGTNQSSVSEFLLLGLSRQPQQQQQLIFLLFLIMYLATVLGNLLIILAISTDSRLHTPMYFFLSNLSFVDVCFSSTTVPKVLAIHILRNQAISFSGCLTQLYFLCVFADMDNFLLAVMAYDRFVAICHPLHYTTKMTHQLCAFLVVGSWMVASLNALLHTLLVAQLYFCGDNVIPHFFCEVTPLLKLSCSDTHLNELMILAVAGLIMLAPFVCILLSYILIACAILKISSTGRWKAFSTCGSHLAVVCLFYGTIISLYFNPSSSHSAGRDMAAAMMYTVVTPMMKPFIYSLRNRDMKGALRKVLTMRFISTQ
Procedure, shortened: as §1

UniProt Q8VFV2 = target: UniProt Q8VFV2
Chain of UniProt Q8VFV2 (Q8VFV2 as listed by the source): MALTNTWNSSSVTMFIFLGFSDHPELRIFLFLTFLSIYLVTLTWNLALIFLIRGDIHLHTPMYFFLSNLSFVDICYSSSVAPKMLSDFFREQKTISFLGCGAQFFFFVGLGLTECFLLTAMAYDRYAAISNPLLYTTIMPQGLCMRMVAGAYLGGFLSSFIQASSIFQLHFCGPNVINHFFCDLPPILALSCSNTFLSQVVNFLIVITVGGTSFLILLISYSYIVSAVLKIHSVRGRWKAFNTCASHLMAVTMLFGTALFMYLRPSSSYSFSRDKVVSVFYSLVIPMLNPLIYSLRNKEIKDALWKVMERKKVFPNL
Procedure, shortened: as §1

UniProt Q8VFV3 = target: UniProt Q8VFV3
Chain of UniProt Q8VFV3 (Q8VFV3 as listed by the source): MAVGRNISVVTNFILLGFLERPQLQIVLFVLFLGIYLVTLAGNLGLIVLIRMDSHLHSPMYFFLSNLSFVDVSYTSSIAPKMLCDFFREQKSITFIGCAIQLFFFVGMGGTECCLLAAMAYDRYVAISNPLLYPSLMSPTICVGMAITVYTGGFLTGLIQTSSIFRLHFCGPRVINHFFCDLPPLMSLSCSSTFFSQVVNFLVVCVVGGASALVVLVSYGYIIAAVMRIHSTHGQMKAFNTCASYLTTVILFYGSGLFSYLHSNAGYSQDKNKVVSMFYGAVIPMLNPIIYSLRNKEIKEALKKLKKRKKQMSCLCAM
Procedure, shortened: as §1

UniProt Q8VFV8 = target: UniProt Q8VFV8
Chain of UniProt Q8VFV8 (Q8VFV8 as listed by the source): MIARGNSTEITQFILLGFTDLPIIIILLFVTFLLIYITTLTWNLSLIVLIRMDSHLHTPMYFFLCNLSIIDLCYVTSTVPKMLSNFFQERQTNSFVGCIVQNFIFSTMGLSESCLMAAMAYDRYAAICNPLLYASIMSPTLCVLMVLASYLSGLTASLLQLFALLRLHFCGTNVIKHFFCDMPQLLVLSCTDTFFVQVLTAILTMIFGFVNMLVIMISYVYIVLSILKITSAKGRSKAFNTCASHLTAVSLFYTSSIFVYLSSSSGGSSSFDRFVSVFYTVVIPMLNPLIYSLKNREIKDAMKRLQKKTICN
Procedure, shortened: as §1

UniProt Q8VFW7 = target: UniProt Q8VFW7
Chain of UniProt Q8VFW7 (Q8VFW7 as listed by the source): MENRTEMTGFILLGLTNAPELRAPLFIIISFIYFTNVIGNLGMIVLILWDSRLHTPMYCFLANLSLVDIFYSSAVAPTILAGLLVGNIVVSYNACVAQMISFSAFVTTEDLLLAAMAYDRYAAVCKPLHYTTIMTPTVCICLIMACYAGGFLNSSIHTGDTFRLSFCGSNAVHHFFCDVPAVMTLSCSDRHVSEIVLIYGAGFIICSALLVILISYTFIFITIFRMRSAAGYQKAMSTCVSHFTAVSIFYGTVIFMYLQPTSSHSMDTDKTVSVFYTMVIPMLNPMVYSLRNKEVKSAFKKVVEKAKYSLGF
Procedure, shortened: as §1

UniProt Q8VG74 = target: UniProt Q8VG74
Chain of UniProt Q8VG74 (Q8VG74 as listed by the source): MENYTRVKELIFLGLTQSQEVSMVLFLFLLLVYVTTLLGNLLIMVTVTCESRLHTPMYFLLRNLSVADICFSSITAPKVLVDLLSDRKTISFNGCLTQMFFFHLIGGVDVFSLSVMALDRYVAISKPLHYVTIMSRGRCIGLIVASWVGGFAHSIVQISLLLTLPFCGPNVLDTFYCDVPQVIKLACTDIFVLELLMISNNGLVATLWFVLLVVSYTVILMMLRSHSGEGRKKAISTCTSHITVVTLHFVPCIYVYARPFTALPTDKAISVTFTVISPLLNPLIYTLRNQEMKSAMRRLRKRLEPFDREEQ
Procedure, shortened: as §1

UniProt Q8VGA9 = target: UniProt Q8VGA9
Chain of UniProt Q8VGA9 (Q8VGA9 as listed by the source): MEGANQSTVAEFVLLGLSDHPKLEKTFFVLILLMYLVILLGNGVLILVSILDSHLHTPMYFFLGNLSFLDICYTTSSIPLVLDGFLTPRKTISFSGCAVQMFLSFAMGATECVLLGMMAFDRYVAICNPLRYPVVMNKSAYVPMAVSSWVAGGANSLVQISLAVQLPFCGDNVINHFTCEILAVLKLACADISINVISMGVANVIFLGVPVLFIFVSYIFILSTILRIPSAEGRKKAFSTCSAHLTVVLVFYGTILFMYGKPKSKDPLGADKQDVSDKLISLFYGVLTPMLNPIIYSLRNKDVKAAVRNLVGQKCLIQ
Procedure, shortened: as §1

Measured: odorant receptor agonist call

CCCCCCCC(=O)[O-].[H+]
active: UniProt Q8VG01 | UniProt Q8VG28
inactive: UniProt Q8VFZ6 | UniProt Q8VG22 | UniProt Q8VG26 | UniProt Q8VG49 | UniProt Q8VG77 | UniProt Q8VG96

COc1nccnc1C
inactive: UniProt Q8VFP5 | UniProt Q8VG01 | UniProt Q8VG27 | UniProt Q8VG53 | UniProt Q8VG64 | UniProt Q8VGB9

CC(C)=CCCC(C)=CCOC(=O)C(C)C
inactive: UniProt Q8VFP5 | UniProt Q8VG01 | UniProt Q8VG27 | UniProt Q8VG53 | UniProt Q8VG64 | UniProt Q8VGB9

Cc1occc1SSc1ccoc1C
inactive: UniProt Q8VFP5 | UniProt Q8VG01 | UniProt Q8VG27 | UniProt Q8VG53 | UniProt Q8VG64 | UniProt Q8VGB9

CCCCCCCCCCOC(C)=O
inactive: UniProt Q8VFP5 | UniProt Q8VG01 | UniProt Q8VG53 | UniProt Q8VG64 | UniProt Q8VGB9
active: UniProt Q8VG27

O=C([O-])CCCCC(=O)[O-].[H+].[H+]
inactive: UniProt Q8VG28

CCCCCC(=Cc1ccccc1)C(OC)OC
inactive: UniProt Q8VFP5 | UniProt Q8VG01 | UniProt Q8VG27 | UniProt Q8VG53 | UniProt Q8VG64 | UniProt Q8VGB9

CCCC(C)=O
inactive: UniProt Q8VFZ6 | UniProt Q8VG01 | UniProt Q8VG22 | UniProt Q8VG26 | UniProt Q8VG28 | UniProt Q8VG49 | UniProt Q8VG77 | UniProt Q8VG96

CCC(C(=O)O)c1ccccc1 (stereo not given)
inactive: UniProt Q8VFZ6 | UniProt Q8VG01 | UniProt Q8VG22 | UniProt Q8VG49 | UniProt Q8VG77 | UniProt Q8VG96

CCc1ccc(O)cc1
inactive: UniProt Q8VFP5 | UniProt Q8VG01 | UniProt Q8VG27 | UniProt Q8VG53 | UniProt Q8VG64 | UniProt Q8VGB9

CNc1ccccc1C(=O)OC
inactive: UniProt Q8VFP5 | UniProt Q8VG01 | UniProt Q8VG27 | UniProt Q8VG53 | UniProt Q8VG64 | UniProt Q8VGB9

CC(CC=O)CCCC(C)(C)O (stereo not given)
inactive: UniProt Q8VFP5 | UniProt Q8VG01 | UniProt Q8VG27 | UniProt Q8VG53 | UniProt Q8VG64 | UniProt Q8VGB9

CC1CCCCCCCCCCCCC(=O)C1 (stereo not given)
inactive: UniProt Q8VFV2 | UniProt Q8VFV3 | UniProt Q8VFV8 | UniProt Q8VFW7 | UniProt Q8VG74 | UniProt Q8VGA9

O=C(O)CCCBr
inactive: UniProt Q8VG28

CCCCCOC(=O)CC
inactive: UniProt Q8VFP5 | UniProt Q8VG01 | UniProt Q8VG27 | UniProt Q8VG53 | UniProt Q8VG64 | UniProt Q8VGB9

CC1(C)CC(=O)CC(=O)C1
inactive: UniProt Q8VFP5 | UniProt Q8VG01 | UniProt Q8VG27 | UniProt Q8VG53 | UniProt Q8VG64 | UniProt Q8VGB9
